Bioassay records: PubChem, several laboratories
TCR CD3 inh: human TCR-CD3 binding inhibition; TAMRA-labeled TCR probe fluorescence, biochemical; inhibition, % at 9.4 µM; 360,000 tested, 0.37% active; in the data active means inhibition above about 19%;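 further: recombinant mutant TCR 2C K166C tagged with TAMRA read by polarization; 0% = receptor in buffer alone and 100% = receptor with positive control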
SIAE inh: human SIAE inhibition, primary screen; Q9HAT2; SIAE FP-Rh probe binding, fluorescence polarization; inhibition, % at 9.66 µM; 370,000 tested, 0.69% active; AID 1053197;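 active means inhibition above a cutoff: mean of compounds within the control limits plus 3 SD of those, cut at about 17% in these data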;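 further: 0% = plate median of compound wells and 100% = probe without SIAE protein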
Target sequence (Q9HAT2 whole entry, looked up): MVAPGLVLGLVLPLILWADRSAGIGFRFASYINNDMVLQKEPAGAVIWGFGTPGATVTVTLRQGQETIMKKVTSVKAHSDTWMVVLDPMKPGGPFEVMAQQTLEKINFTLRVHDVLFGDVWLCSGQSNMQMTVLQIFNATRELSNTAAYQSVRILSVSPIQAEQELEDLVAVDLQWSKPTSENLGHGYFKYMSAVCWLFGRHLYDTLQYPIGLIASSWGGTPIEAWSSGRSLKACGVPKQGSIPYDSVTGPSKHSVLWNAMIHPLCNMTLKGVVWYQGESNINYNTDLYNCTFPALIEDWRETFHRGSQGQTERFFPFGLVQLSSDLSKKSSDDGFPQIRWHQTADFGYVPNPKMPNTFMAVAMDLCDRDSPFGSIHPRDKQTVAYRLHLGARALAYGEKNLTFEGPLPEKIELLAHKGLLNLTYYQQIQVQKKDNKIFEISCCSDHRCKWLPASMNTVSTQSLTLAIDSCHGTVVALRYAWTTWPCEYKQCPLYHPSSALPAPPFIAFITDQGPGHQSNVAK
PRMT1 FP inh: PRMT1 (human) inhibition, primary screen; Q99873; inhibition, % at 2.79 µM; AID 652257; recombinant PRMT1, activity-based probe fluorescence polarization; 370,000 tested, 1.3% active;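 active means inhibition above about 21% made by adding two undisclosed values, limit read from the data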
HTRA1 inh: inhibitors of human serine peptidase HTRA1 | recombinant HTRA1, FP-rhodamine activity-based probe, fluorescence polarization | 340,000 tested, 0.5% active | Q92743 | inhibition, % at 5.96 µM; in the data active means inhibition above about 36%;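 further: 0% = enzyme with DMSO and 100% = wells lacking enzyme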
ATG4B inh: ATG4B (human) cysteine protease inhibition. Q9Y4P1. ATG4B cleavage of LC3-PLA2, NBD-HPC fluorescence, 1 h. inhibition, % at 8.33 µM. 340,000 tested, 0.51% active; in the data active means inhibition above about 40%
mABHD4 FP: inhibitors of mouse ABHD4; Q8VD66; purified mABHD4, FP-Rh probe fluorescence polarization; inhibition, % at 8.92 µM; 370,000 tested, 0.54% active;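 active means inhibition exceeding the mean over every tested compound plus 3 SD, cut at about 30% in these data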;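 further: 0% = plate median of compound wells and 100% = S159A mutant with DMSO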
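Assay system: mABHD4 protein; medium: HEPES pH 7.0, NaCl, Pluronic buffer; dosing: 8.92 µM, single dose; schedule: 45 min + 60 min at 25 °C; signal: FP readout, ex 525 nm / em 598 nm; read-out: normalized percent inhibition of probe labeling; repeats: single replicate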
PRMT1 confirm: PRMT1 (human) inhibition, FP confirmation. shares compounds with PRMT1 FP inh. recombinant His-PRMT1, activity-based probe fluorescence polarization. AID 687036. inhibition, % at 2.79 µM. 3,300 tested, 42% active;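 active means mean inhibition across replicates above the hit cutoff derived for the earlier primary screen, cut at about 22% in these data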
The depositor's hits bear a star; x = no result shown. In the library only some 2.9% were active in any assay of this set; here they are far more common.

SMILES	TCR CD3 inh	SIAE inh	PRMT1 FP inh	HTRA1 inh	ATG4B inh	mABHD4 FP	PRMT1 confirm
Cc1ccc(-c2cc(-c3ccccc3)c3c(N)c(S(C)(=O)=O)sc3n2)cc1	-5	-20	18	-60	-7	-16	x
Nc1ccc(-n2cc(-c3ccccc3)[nH]c2=S)cc1	6	-2	45*	17	-2	1	20
COc1cc(/C=C/C(=O)O)cc(S(=O)(=O)N2CCCc3ccccc32)c1OC	6	-4	-2	-1	0	14	x
O=C1CC(N2CCOCC2)=NC(=O)N1c1ccc(Br)cc1	x	-5	0	x	x	4	x
O=C(Nc1ncc(Cc2ccccc2)s1)c1cccs1	-5	-11	2	-54	30	-9	x
CCn1c(C)c(C(C)=O)c(N2CCN(c3ccccc3)CC2)nc1=S	3	-1	37*	14	6	19	2
CC(C)[C@H](NC(=O)OC(C)(C)C)C(=O)N1CCC(Oc2cccnc2)CC1	x	1	-10	x	x	8	x
O=C(c1ccccc1)N1CCN(C(=O)c2nn3c(C(F)(F)F)cc(-c4ccco4)nc3c2Br)CC1	-4	15	30*	6	-2	20	3
COCC(C)n1c(C)cc(C(=O)CSc2ncccn2)c1C (configuration not stated)	5	7	-2	0	-10	4	x
Cc1cccc(N2C(=O)CC(Sc3ccccc3C(=O)O)C2=O)c1 (configuration not stated)	3	3	60*	4	-1	9	22*
Oc1[nH]c2ccccc2c1N=Nc1ccccn1	7	0	-2	0	-4	4	x
CC(/C=N/n1c(-c2ccc(Cl)cc2)n[nH]c1=S)=C\c1ccco1	-8	-4	27*	-12	18	0	15
Cc1cccc(-c2cccc3c4c([nH]c23)[C@@H]2C[C@H](N(C)C(=O)c3ccccc3C)[C@H]([C@H](C)O)C(=O)N2CC4)c1	x	-5	1	x	x	3	x
Cc1cc(C)n2nc(N)c(N=Nc3cccc(Cl)c3)c2n1	-4	-6	58*	0	-21	-3	0
O=C(C1CCCO1)N1CCN(C2=Nc3ccccc3Sc3ccccc32)CC1 (configuration not stated)	x	-4	-4	x	x	-3	x
O=C(CSc1nnc(CNC(=O)c2ccco2)o1)Nc1ccccc1	6	4	-2	11	0	2	x
Cc1ccc(N2C(=O)CC(Sc3ccccc3C(=O)O)C2=O)cc1C (configuration not stated)	-3	-1	62*	7	-6	6	21
COc1ccc(CC(=O)Nc2ncc([N+](=O)[O-])s2)cc1OC	-6	-7	47*	6	-2	5	21
O=C(O)CN1C(=O)C2C3CC(C2C1=O)C1C(c2ccc(F)cc2)c2sc(=O)[nH]c2SC31 (configuration not stated)	4	2	37*	4	6	-4	22*
CN(C)S(=O)(=O)c1cccc(-n2sc3ccccc3c2=O)c1	6	-16	102*	-9	-7	-41	95*
CCc1c(O)nc(SCC(=O)Nc2ccc(Cl)cc2)n(-c2ccccc2)c1=O	-7	0	38*	3	x	7	35*
O=C(O)c1ccccc1SC1CC(=O)N(c2ccc3c(c2)OCO3)C1=O (configuration not stated)	-1	2	56*	0	14	10	30*
O=C(c1ccc(-c2cccc([N+](=O)[O-])c2)o1)N1CCN(c2ccc([N+](=O)[O-])cc2)CC1	3	3	3	-6	-8	4	x
Cn1c(SCC(=O)NCCN2CCCCC2)nc2cccnc21	x	3	-6	x	x	0	x
CCCSc1nnc(NC(=O)c2sc3nc(-c4cccs4)ccc3c2N)s1	-3	-11	28*	-17	9	-16	5
SMILES	TCR CD3 inh	SIAE inh	PRMT1 FP inh	HTRA1 inh	ATG4B inh	mABHD4 FP	PRMT1 confirm
C/C(=N\NC(=O)CNc1ccc(F)cc1)c1cc2ccccc2o1	-1	9	-2	-13	11	2	x
C#CCNC(=O)C[C@H]1C[C@@]2(C(=O)OC)C(=C[C@H](C(C)C)O[C@@H]2C2CC2)N(CCc2ccc(OC)c(OC)c2)C1=O	x	-3	1	x	x	2	x
O=C(NC(=S)NC(=O)c1ccccc1F)c1ccccc1F	-6	-5	28*	-1	-3	-2	2
CC(=O)Nc1ccc(S(=O)(=O)NNc2ccc([N+](=O)[O-])cc2)cc1	9	2	32*	6	-3	14	14
CCOc1ccc(Oc2c(Cl)c(Br)nn(Cc3cccc4ccccc34)c2=O)cc1	x	10	1	x	x	-1	x
CCC(=O)N1CCN(c2ccccc2NC(=O)COc2cc(C)ccc2C(C)C)CC1	-1	2	112*	-28	-4	14	-4
COc1ccc(-c2cc(C(=O)N/N=C/c3cc(OC)c(OC)cc3OC)c3ccccc3n2)cc1	1	-6	1	x	-12	4	x
CC(=O)c1cccc(OCc2cc(C(=O)N(C)CCc3ccccn3)no2)c1	2	0	1	-5	22	3	x
Cc1ccc(Nc2c(-c3ccc(C)o3)nc3cnccn23)cc1	-9	10	58*	1	-6	9	10
O=[N+]([O-])c1ccccc1C=Nn1c(-c2cc(-c3ccccc3)n[nH]2)n[nH]c1=S	x	2	42*	x	x	15	14
COC(=O)[C@]12C[C@H](CC(=O)N3CCN(C(=O)c4ccco4)CC3)C(=O)N(Cc3ccco3)C1=C[C@H](C1CCCC1)O[C@@H]2C	x	0	2	x	x	1	x
O=C1Nc2ccccc2S/C1=C/c1cccs1	3	7	-3	-5	-7	4	x
Cc1ccc(NN2C(=O)C=C(c3ccccc3)C2=O)cc1	3	2	35*	x	-12	21	15
COc1ccc(-c2cn(-c3ccc(C)c(C)c3)c(=S)[nH]2)cc1OC	1	3	31*	6	1	6	18
COc1cc2c(cc1OC)/C(=C/C#N)NC(C)(C)C2	7	7	1	-2	-12	5	x
COC(=O)C12C=C3CC(c4ccc(C(F)(F)F)cc4)=C3C(=O)N1Cc1[nH]c3ccccc3c1C2 (configuration not stated)	x	0	2	x	x	-1	x
N#Cc1cccc(N=c2ssnc2Cl)c1	-9	8	100*	x	2	-3	92*
CO[C@@]1(NC(=O)CSCC#N)C(=O)N2C(C(=O)O)=C(CSc3nnnn3C)CS[C@@H]21	-3	7	10	6	-2	-2	x
COc1ccc(NC(=S)NCCN2CCC(C)CC2)cc1Cl	-3	3	48*	-1	0	2	46*
CC(=O)N=c1sc2ccccc2n1C	9	-4	-2	-1	-9	5	x
